Measured values: paper PMC6465157 (Chemical research in toxicology, 2019)
Where two headings read alike, the source gives them in different places.

Columns and labels:
[1] = type: in vivo, mice
Method in brief: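 Whole blood was taken 1 to 48 h after a single oral gavage (6.63 mg/kg in corn oil). Hydroxylated metabolites were methylated, and all analytes were run by GC with 63Ni-µECD on an SPB-1 column (60 m × 250 µm × 0.25 µm). The oven ran from 100 °C to 280 °C; injector was 280 °C, detector 300 °C, helium 1.0 mL/min. A PCB congener internal standard served as volume corrector.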

[2] = type: in vivo, mice; remark: listed apart in the source
Method in brief: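 Blood extracts were dried under nitrogen. Headspace was sampled by SPME with a 100 µm PDMS fiber for 60 min at 60 °C, then desorbed in the injector for 5 min. Atropisomers were separated by GC-µECD with injector and detector at 250 °C and helium at 3.0 mL/min. The parent was measured on Chirasil-Dex at all time points from 1 to 48 h. Hydroxylated metabolites were measured at 5 h only, on Chirasil-Dex or CycloSil-B columns. Enantiomeric fractions were reported, n = 3–6.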

[3] = test system: mice; assay: Daily animal welfare-assessments of exposed mice; type: in vivo; settings: 6.63 mg/kg body weight in corn oil by oral gavage, up to 48 h
Method in brief: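 Male and female mice (8 weeks ± 2 days) with liver-specific cpr deletion and congenic wild-type mice were housed at 22 ± 2 °C on a 12 h light-dark cycle with diet and water ad libitum. They were randomised to a single gavage of test compound (6.63 mg/kg; 18.4 µmol/kg) in corn oil (10 mL/kg) or to corn oil alone. Lab personnel assessed welfare daily.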

[4] = prior study, 30 mg/kg body weight, cited from earlier work
[5] = 5 h time point, all four exposure groups (M-KO, M-WT, F-KO, F-WT)
[6] = 5 h time point, all exposure groups

## Oc1c(Cl)cc(Cl)c(-c2c(Cl)ccc(Cl)c2Cl)c1Cl [3–150, 2,2′,3′,4,6,6′-Hexachlorobiphenyl-3-ol]
[1]; [5]
  Detection in whole blood: detected

## Oc1c(O)c(Cl)c(-c2c(Cl)ccc(Cl)c2Cl)c(Cl)c1Cl [4,5–136, 4,5-dihydroxy-2,2′,3,3′,6,6′-hexachlorobiphenyl]
[1]; [5]
  Detection in whole blood: detected

## Oc1cc(Cl)c(-c2c(Cl)ccc(Cl)c2Cl)c(Cl)c1Cl [4–136, 2,2′,3,3′,6,6′-hexachlorobiphenyl-4-ol]
[1]; [5]
  Detection in whole blood: detected

## Oc1cc(Cl)c(Cl)c(-c2c(Cl)ccc(Cl)c2Cl)c1Cl [5–136, 2,2′,3,3′,6,6′-hexachlorobiphenyl-5-ol]
[1]; [5]
  Detection in whole blood: detected

## Oc1cc(Cl)c(Cl)c(-c2c(Cl)ccc(Cl)c2Cl)c1Cl [E1-5–136]
[2]; [6]
  Atropisomeric enrichment in whole blood: enriched

## Oc1cc(Cl)c(-c2c(Cl)ccc(Cl)c2Cl)c(Cl)c1Cl [E2-4–136]
[2]; [6]
  Atropisomeric enrichment in whole blood: enriched

## Clc1ccc(Cl)c(-c2c(Cl)ccc(Cl)c2Cl)c1Cl [E2-(+)-PCB 136]
[2]; all samples, 1 to 48 h, male and female KO and WT mice
  Atropisomeric enrichment in whole blood: enriched

## Clc1ccc(Cl)c(-c2c(Cl)ccc(Cl)c2Cl)c1Cl [PCB 136, 2,2’,3,3’,6,6’-hexachlorobiphenyl]
[3]
  Adverse outcomes in daily animal welfare-assessments: no adverse outcomes were observed
[4]; F-WT mice
  Enantiomeric fraction (EF) of PCB 136: 0.63 ± 0.06
[4]; M-WT mice (so in the source)
  Enantiomeric fraction (EF) of PCB 136: 0.66 ± 0.03
[1]; all time points investigated (1 to 48 h), oral racemic PCB 136 6.63 mg/kg
  Detection in whole blood: detected
